# An excerpt weighted towards active compounds, which were near 2.8% of everything screened.
# NCF1 inh = blocks human p47phox regulatory protein of NADPH oxidases; inhibition, % at 24.7 µM; P14598; 220,000 tested, 0.53% active; AID 1274; p47phox/p22phox peptide binding, fluorescence polarization, 2 h;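 also: 0% = p47phox with labelled peptide and 100% = labelled peptide alone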
# Target sequence (P14598 whole entry, looked up): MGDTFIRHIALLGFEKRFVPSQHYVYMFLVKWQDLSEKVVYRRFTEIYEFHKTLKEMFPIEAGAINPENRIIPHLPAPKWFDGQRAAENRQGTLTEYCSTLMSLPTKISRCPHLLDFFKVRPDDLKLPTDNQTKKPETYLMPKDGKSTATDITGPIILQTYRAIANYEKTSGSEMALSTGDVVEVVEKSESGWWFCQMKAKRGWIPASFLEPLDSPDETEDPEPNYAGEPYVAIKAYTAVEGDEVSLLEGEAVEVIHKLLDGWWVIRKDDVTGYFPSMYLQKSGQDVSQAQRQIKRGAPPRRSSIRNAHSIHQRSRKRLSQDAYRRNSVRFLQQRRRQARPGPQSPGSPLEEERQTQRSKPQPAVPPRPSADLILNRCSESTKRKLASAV
# 14-3-3 Bad inh = disrupts binding of bovine 14-3-3 zeta to phospho-Bad peptide; P63103; TR-FRET 14-3-3zeta/Dy647-pBad peptide displacement, 1 h; inhibition, % at 21.7 µM; 220,000 tested, 0.71% active;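 active = inhibition above about 70%, limit read from the data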;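 also: 0% = full 14-3-3 plus peptide FRET controls and 100% = background without 14-3-3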
# eIF4E 4G PPI = eIF4E/eIF4G interaction inhibition in translation initiation; TR-FRET eIF4E-eIF4GI(517-606) binding, 2 h; inhibition, % at 21.7 µM; 220,000 tested, 0.37% active; AID 782; P63073+Q04637;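 also: 0% = full FRET control wells and 100% = background wells lacking eIF4GI fragment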
# RBBP9 inh = inhibitors of human serine hydrolase RBBP9. recombinant RBBP9, FP-Rh probe fluorescence polarization. 220,000 tested, 0.2% active. inhibition, % at 7.94 µM. AID 1515. O75884;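 active = inhibition above the campaign mean of all tested compounds plus 3 SD, cut at about 14% in these data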;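 also: plate controls were DMSO wells with RBBP9 for no effect and wells lacking RBBP9 protein for full effect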
# Target sequence (O75884 whole entry, looked up): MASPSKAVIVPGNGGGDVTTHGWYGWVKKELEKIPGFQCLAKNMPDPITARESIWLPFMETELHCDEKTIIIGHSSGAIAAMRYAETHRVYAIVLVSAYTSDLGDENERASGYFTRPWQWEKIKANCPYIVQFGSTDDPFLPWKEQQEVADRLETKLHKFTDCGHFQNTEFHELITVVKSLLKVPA
#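 Measured by – fluorescence polarization · Test system – RBBP9 protein · Input – 2.5 µM RBBP9 dispensing solution, before mixing · Measure – percent inhibition from mP, scaled between DMSO and no-protein wells · Benchmarks – DMSO-treated enzyme wells and wells lacking RBBP9 · Times – preincubation 30 min plus labeling 45 min at 25 °C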
# Wee1 degr inh = blocks degradation of human Wee1 kinase | 220,000 tested, 1.2% active | HeLa Luc-Wee1K328M stability, luciferase luminescence; 100% = proteasome inhibitor MG132 effect | reporter increase, % at 5 µM | AID 1321;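 active = activation above the mean of all tested compounds plus 3 SD, set per screening run, cut at about 8.8% in these data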;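 also: cells exposed to compound for 20 h before luminescence read; 0% = DMSO alone and 100% = MG132 at 30 µM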
# Active calls of the source: *; · = not tested or not shown; [ ] = dose if it differs, or a comment.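 The calls were made as follows, unless noted: active = inhibition above about 30% (limit read from the data); inactive = the rest.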
SMILES,NCF1 inh,14-3-3 Bad inh,eIF4E 4G PPI,RBBP9 inh,Wee1 degr inh
CN(C)S(=O)(=O)c1cccc(N=c2scc(-c3ccc4c(c3)NC(=O)CO4)n2CC2CCCO2)c1 (stereo unspecified),-3.9,70.4*,-17.9,12.0,3.5
Cc1csc(NC(=O)CSc2nnc(-c3ccncc3)n2C)n1,41.4*,6.2,4.4,4.6,-0.5
CC(C)c1cc(C(=O)Nc2cccc(Cl)c2)no1,-6.7,-2.1,63.1*[fluorescence artefact?],-4.5,1.8
Cc1c(CCOC(=O)CC23CC4CC(CC(C4)C2)C3)sc[n+]1CC(=O)c1ccccc1,-16.5,-2.8,-3.2,-6.8,-1.4
CCOCCn1cnc2sc(C(=O)Nc3nc(C)c(C(=O)OCC)s3)c(C)c2c1=O,·,·,·,-0.9,-1.2
Cc1c(N)cc(N)cc1C(=O)O,-1.0,84.0*,-0.8,-3.1,4.5
CC(C(=O)NCC1CCCO1)n1cc([N+](=O)[O-])cn1 (stereo unspecified),-0.5,-5.8,0.3,1.0,1.8
Cc1ccc(S(=O)(=O)N2CCN(C(=O)Cc3ccccc3)CC2)cc1,-7.5,7.3,2.4,-1.4,-1.4
CCOC(=O)c1nc2sc3c(c2c(=O)[nH]1)CCCC3,-4.7,13.0,-4.7,-7.2,-2.4
Oc1cc2c(cc1C(c1ccc(Cl)c(Cl)c1)N1CCCC1)OCO2 (stereo unspecified),10.6,17.6,37.8*,0.3,-1.4
COc1ccccc1CNC(=O)C1CC(c2c(Cl)cccc2Cl)=NO1 (stereo unspecified),-9.2,70.4*,12.9,-3.5,0.6
CC1CCc2nc(NC(=O)c3ccco3)sc2C1 (stereo unspecified),-6.9,-16.2,0.1,-1.9,0.3
Cc1cccc(NC(=S)NC2CC3C=CC2C3)c1 (stereo unspecified),-1.8,-4.9,-2.7,-1.5,2.7
COc1ccc(N=Nc2nc(-c3ccccc3)c(-c3ccccc3)[nH]2)cc1,-51.2,-2.1,-3.0,-39.9,0.0
O=S(=O)(Nc1cc(Sc2ncn[nH]2)c(O)c2ccccc12)c1ccccc1,18.3,70.6*,26.6,8.2,-5.1
CN1CCN(C(=S)c2ccc(-c3cccc([N+](=O)[O-])c3)o2)CC1,-5.9,0.6,6.2,8.1,10.3*
CCOC(=O)c1ccc(N=C2SC(C(=O)NC)CC(=O)N2Cc2ccc(F)cc2)cc1 (stereo unspecified),-2.0,-3.6,-5.9,-7.9,-1.4
Cc1nnnn1CC(=O)Nc1cccc([N+](=O)[O-])c1,-6.4,2.7,0.0,-11.0,0.6
C/C(CC(=O)NC1CCCCCC1)=N\NC(=O)c1cnccn1,-6.2,-8.4,20.4,-4.2,2.0
CC1=NNC(=O)C1C(c1cccc(O)c1)C(C#N)C#N (stereo unspecified),14.4,-1.8,-7.2,11.4,-1.4
CC1(C)CCCN(C(=O)c2ccc3c(c2NCCO)C(=O)c2ccccc2C3=O)C1,0.9,80.7*[fluorescence artefact?],6.1,-4.6,1.5
CCNCc1cc(Cl)cc(OC)c1OC(C)C,0.8,21.2,24.9,1.7,9.2*
Cc1nn(CC(=O)Nc2ccc3c(c2)oc2ccccc23)c(=O)c2ccccc12,38.6*,66.2,4.7,-10.4,-0.3
O=c1cc(CCl)nc2sc3ccccc3n12,8.3,55.9,39.7*,-1.3,-1.2
COc1cccc(C(=O)N2CCN(Cc3cc(Br)ccc3OC)CC2)c1,-8.0,71.8*,1.6,-8.6,-1.4
SMILES,NCF1 inh,14-3-3 Bad inh,eIF4E 4G PPI,RBBP9 inh,Wee1 degr inh
CCC(C)C(=O)Nc1nnc(SCC(=O)Nc2ccccc2F)s1 (stereo unspecified),-5.3,87.1*,-1.8,1.7,4.5
C[C@H]1[C@H](C)CC[C@]2(C)CC[C@]3(C)C(=CC[C@@H]4[C@@]5(C)CC[C@@H](O)[C@](C)(C(=O)O)[C@@H]5CC[C@]43C)[C@H]12,6.2,5.9,6.0,·,·
CCOc1ccc(NC(=O)/C(=C\c2ccc(OC(C)=O)c(OC)c2)NC(C)=O)cc1,-11.1,-15.0,16.7,-4.3,1.4
O=C(Cc1ccccc1)NCC(=O)OC(c1ccccc1)c1ccccc1,·,-2.0,-1.7,2.5,0.3
NC1=NC[C@H](Cc2ccc(O)cc2)N1CCc1cccc2ccccc12,62.6*,3.6,3.5,·,·
CC(C)NC(=O)NC(=O)CSc1nnc(C(F)(F)F)n1C,7.9,-4.0,1.4,-4.6,-1.7
CCCCNC(=O)c1ccc(CNc2c(N3CCC(C(=O)OCC)CC3)c(=O)c2=O)cc1,3.7,-5.0,0.3,-4.6,0.9
CCCOc1ccc(/C(O)=C2/C(=O)C(=O)N(CCCn3ccnc3)C2c2ccco2)cc1 (stereo unspecified),-7.4,2.0,7.1,-0.8,4.3
COc1ccc(-c2nnc(SCC(=O)Nc3ccc(C)cc3)n2C)cc1,-9.0,3.1,-0.7,-6.4,9.8*
Clc1cccc(Cl)c1CSc1nnc(CN2CCOCC2)n1-c1ccccc1,-4.8,-12.0,-3.6,-2.8,10.5*
CC1(C)C(C=C(Cl)Cl)C1C(=O)Nc1ccc([N+](=O)[O-])cc1 (stereo unspecified),-12.1,-1.6,-1.6,-11.3,0.8
COc1ncccc1-c1nnn(-c2ccc(Cl)nc2)n1,-3.5,-2.0,0.0,-0.4,9.7*
C/C(=N\OCC(=O)Nn1c(=O)[nH]c2ccccc2c1=O)c1cccs1,173.9*,-6.0,0.3,-0.7,0.1
Cc1ccc(SCCNC(=S)Nc2cc(C)ccc2C)cc1,-1.9,-23.1,-0.6,-13.7,-1.5
COc1ccc(CN2CCN(S(=O)(=O)c3ccc(F)cc3)CC2)c(OC)c1OC,1.4,76.6*,-9.0,4.5,-2.1
COc1ccc(N)c2c1C(=O)c1ccccc1C2=O,-61.9,-44.1,2.1,-7.2,-3.9
S=C1SCN(Cc2cccnc2)CN1Cc1cccnc1,-15.6,-5.7,6.1,-7.3,-2.5
O=C(Nc1cccc(S(=O)(=O)NCc2ccco2)c1)c1cc(-c2ccc(F)cc2)nc2ccccc12,-22.7,-8.7,5.8,-50.0,9.2*
COc1cccc(CNC(=O)CCC2CCCN(C(=O)c3ccc(OC)c(F)c3)C2)c1 (stereo unspecified),-1.2,-9.8,-5.4,1.7,2.3
CCOC(=O)c1c(C)noc1-c1ccc(Br)o1,-21.8,-10.8,-0.4,-11.7,7.1
Cc1c(C(=O)O)nn(-c2ccccc2)c(=O)c1C#N,-12.1,11.1,-0.2,-3.1,-0.4
O=C(CCC1CCCN(C(=O)CCCc2ccccc2)C1)N1CCN(c2ccccn2)CC1 (stereo unspecified),94.8*,-9.4,2.5,-5.1,-1.6
CC(C)(CCO)NC(=S)NC1CC2C=CC1C2 (stereo unspecified),-11.5,-11.5,-1.1,0.4,-1.0
